The source of these data is publication PMC6023675 (Journal of molecular biology, 2018).

The subject of assay [1] is cell-free translation of firefly luciferase in E. coli S30 cell extract. The class given is biochemical. The note with it: 30 μM inhibitor. A digest of the protocol: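 In vitro transcribed firefly luciferase mRNA (100 ng) was translated in E. coli S30 extract at 37°C for 30 min with test compound at 30 μM final. Luciferase activity was read with Steady-Glo substrate. Reactions were run in triplicate; error bars are confidence interval (α = 0.05).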

The test system of assay [2] is E. coli 70S ribosomes. Put plainly: Competition binding assay with BODIPY-labeled erythromycin. As to conditions: ratio of KDapp versus CLM; listed as L-histidyl analogue. The essentials:
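E. coli 70S ribosomes (25 nM) preincubated with BODIPY-erythromycin (4 nM) for 30 min at 25°C in 20 mM HEPES-KOH pH 7.5, 50 mM NH₄Cl, 10 mM Mg acetate, 0.05% Tween-20. Test compound was added at 0.1 μM to 1 mM, then incubated 2 h to equilibrium. Fluorescence polarization was read to give apparent KD by competition.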

The test system of assay [3] is ribosome translating synthetic ORF […]. Briefly: Primer extension inhibition. The class given is biochemical. The note with it: 100 μM antibiotic, with or without mupirocin 50 μM, ORF MFKAFKNIIRTRTL

As to `O=C(N[C@H](CO)[C@H](O)c1ccc([N+](=O)[O-])cc1)C(Cl)Cl` [CLM, chloramphenicol], the “Inhibition of firefly luciferase synthesis (in words)” value in assay [1] is listed as “near-complete inhibition”.
Consider `N[C@@H](Cc1c[nH]cn1)C(=O)N[C@H](CO)[C@H](O)c1ccc([N+](=O)[O-])cc1` [His-CAM (1)], for which the “Affinity for the ribosome relative to CLM (fold higher)” value in assay [2] was 10 fold.
For the molecule `C=C[C@]1(C)C[C@@H](OC(=O)CS[C@@H]2C[C@H]3CC[C@@H](C2)N3C)[C@]2(C)[C@H](C)CC[C@]3(CCC(=O)[C@H]32)[C@@H](C)[C@@H]1O` [retapamulin (RET), retapamulin], in assay [3], the “Site of antibiotic-induced translation arrest (toe-printing)” value is reported as “arrests the ribosome at the start codon”.
